Laboratory results published in paper PMC10739677 (Chembiochem : a European journal of chemical biology, 2023).
pIC50: −log10 of the molar value.

Columns and labels:
[1] = biological target: T1, GCL (pure human recombinant GCLC and GCLM) (Homo sapiens, UniProt P48506+P48507); assay: GCL functional assay; type: biochemical
T1 sequence (P48507 1-274): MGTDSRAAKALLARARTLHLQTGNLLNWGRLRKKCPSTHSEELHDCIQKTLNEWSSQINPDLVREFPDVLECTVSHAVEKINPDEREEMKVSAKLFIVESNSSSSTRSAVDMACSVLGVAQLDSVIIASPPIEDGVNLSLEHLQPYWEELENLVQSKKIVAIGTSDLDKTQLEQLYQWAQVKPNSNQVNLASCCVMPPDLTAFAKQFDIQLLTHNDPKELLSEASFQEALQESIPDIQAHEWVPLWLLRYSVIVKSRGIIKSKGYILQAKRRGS
T1 sequence (P48506 1-637): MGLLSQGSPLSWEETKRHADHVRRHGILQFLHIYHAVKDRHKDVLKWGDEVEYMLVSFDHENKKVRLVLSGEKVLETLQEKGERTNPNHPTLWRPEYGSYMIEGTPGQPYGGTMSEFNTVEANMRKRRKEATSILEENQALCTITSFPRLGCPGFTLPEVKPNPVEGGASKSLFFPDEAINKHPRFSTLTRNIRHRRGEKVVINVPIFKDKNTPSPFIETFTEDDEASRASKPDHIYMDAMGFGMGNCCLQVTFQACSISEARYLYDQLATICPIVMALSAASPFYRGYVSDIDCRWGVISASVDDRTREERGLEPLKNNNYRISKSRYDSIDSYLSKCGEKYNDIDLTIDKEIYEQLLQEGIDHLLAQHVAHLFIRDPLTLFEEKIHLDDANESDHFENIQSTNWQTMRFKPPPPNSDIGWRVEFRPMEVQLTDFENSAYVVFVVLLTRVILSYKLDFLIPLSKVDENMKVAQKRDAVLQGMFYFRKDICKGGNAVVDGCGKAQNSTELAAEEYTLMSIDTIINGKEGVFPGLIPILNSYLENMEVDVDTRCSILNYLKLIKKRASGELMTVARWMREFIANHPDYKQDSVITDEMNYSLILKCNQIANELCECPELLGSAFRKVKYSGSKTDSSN

[2] = biological target: T2, pure human GCLM protein (Homo sapiens, UniProt P48507); assay: Gel-based ABPP; type: binding
T2 sequence (P48507 1-274): T1 sequence (P48507 1-274)
Summary of the method: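 Pure recombinant human GCLM (0.1 μg in 50 μL PBS) treated for 30 min at 37 °C with alkyne probe (10–100 μM final) or DMSO. In the competition format, protein is first preincubated with test compound for 30 min at 37 °C, then labelled with probe (50 μM final) for 2 h at 37 °C. Rhodamine-azide (1 μM final) appended by CuAAC, then reducing SDS-PAGE and in-gel fluorescence; silver stain confirms loading.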

[3] = tested on: A2780 ARID1A-negative ovarian cancer cells; assay: Cell viability by Hoechst staining, A2780; type: cell-based, human; settings: Hoechst staining at 24 hr
Summary of the method: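 A2780 cells seeded at 6,000/well in 96-well plates and left to adhere overnight, then dosed with test compound or DMSO vehicle for 24 hr. Fixed and stained with 10% formalin plus Hoechst 33342 for 15 min in the dark at room temperature, then washed three times with PBS before fluorescence reading. Expressed as percentage of DMSO control, mean ± sem, n=6 biologically independent replicates.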

[4] = tested on: RMG-1 ARID1A-positive ovarian cancer cells; assay: Cell viability by Hoechst staining, RMG-1; type: cell-based, human; settings: Hoechst staining at 24 hr
[5] = tested on: GSH levels in A2780 cells; assay: LC-MS/MS quantification of GSH levels, A2780; type: cell-based, human; settings: SRM LC-MS/MS 4hr post treatment
[6] = tested on: GSH levels in RMG-1 cells; assay: LC-MS/MS quantification of GSH levels, RMG-1; type: cell-based, human; settings: SRM LC-MS/MS 4hr post treatment
[7] = biological target: T3, GCLM C114 (pure human GCLM and GCLC) (Homo sapiens, UniProt P48507); assay: LC-MS/MS analysis of EN25 adduct on GCL complex; type: binding; settings: EN25 50 μM, 30 min at 37°C; tryptic digest LC-MS/MS
T3 sequence (P48507 1-274): T1 sequence (P48507 1-274)
T3 sequence (P48506 1-637 partner): T1 sequence (P48506 1-637)

[8] = tested on: cysteines within proteins in A2780 cells; assay: isoTOP-ABPP cysteine chemoproteomic profiling; type: cell-based, human; settings: A2780 cells treated 90 min; IA-alkyne 100 μM
[9] = tested on: siGCLM A2780 cells; assay: Cell viability after GCLM knockdown; type: cell-based, human; settings: siGCLM vs siControl A2780, 24 hr treatment, Hoechst staining
[10] = tested on: A2780 cells; assay: Ferrostatin rescue experiment; type: cell-based, human; settings: Ferrostatin-1 2 μM with EN25 50μM, A2780, 48 hr, Hoechst staining

| Structure (SMILES) | pIC50 [1] | covalent labeling of GCLM ([2]; in-gel fluorescence after CuAAC with rhodamine-azide) | cell viability impairment [3] | cell viability impairment [4] | GSH levels [5] | GSH levels [6] | site of covalent modification on GCL complex [7] | competition of EN25-alkyne labeling of GCLM ([2]; pre-incubation 30 min at 37°C, then EN25-alkyne 50 μM for 2 h) | proteome-wide selectivity: potential off-targets [8] | cell viability impairment upon GCLM knockdown [9] | rescue of EN25-mediated cell viability impairment [10] |
| --- | --- | --- | --- | --- | --- | --- | --- | --- | --- | --- | --- |
| C#CCOc1ccc(-c2ccc(CNC(=O)c3ccc(CNC(=O)C=C)cc3)cc2)cc1 [EN25-alkyne] | 5.44 | showed covalent labeling of GCLM |  |  |  |  |  |  |  |  |  |
| C=CC(=O)NCc1ccc(C(=O)Nc2ccc(Sc3ccc(C)c(C)c3)cc2)cc1 [EN25] | 4.80 |  | more sensitive A2780 cancer cell line | RMG-1 cancer cells showed resistance to EN25-mediated cell viability impairments | significantly lowered GSH levels in A2780 cancer cells | no changes observed in RMG-1 cells | selective and covalent EN25 modification of C114 on GCLM | dose-responsive competition of this labeling by EN25 | nine potential off-targets of EN25 out of >5000 cysteines | GCLM knockdown with siRNA conferred hypersensitivity to EN25-mediated cell viability impairments |  |
| CCOC(=O)c1ccc(NC2CCCCC2)c(N)c1 [ferrostatin, Ferrostatin-1] |  |  |  |  |  |  |  |  |  |  | attenuated the cell viability impairments conferred by EN25 treatment |
